# Publication PMC10060059 (Thrombosis and Haemostasis, 2023)
# Where two headings read alike, the source gives them in different places. Marks after values point to notes of the source that are not given here.
# What was measured:
# [1] = test system: thrombin generation; test: Thrombin generation on ST-Genesia; assay type: biochemical, human
# [2] = cited from earlier work
# [3] = Six-month clinical follow-up; assay type: in vivo, human; conditions: 6-month follow-up
# How it was run: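 Bleedings (site, severity), thromboembolic events (site) and deaths were recorded. Two geriatricians blinded to PK/PD data classed bleeds as major or nonmajor clinically relevant, and minor bleeds were not systematically recorded. Rates were given per DOAC group.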
# [4] = Rivaroxaban/apixaban plasma concentrations; assay type: in vivo, human; conditions: for Effect of creatinine clearance on Cmax, multivariate analysis / Effect of creatinine clearance on Cmax, univariate analysis / Effect of creatinine clearance on Cmin, multivariate analysis / Effect of creatinine clearance on Cmin, univariate analysis: per decrease of 10 mL/min
# [5] = STG-ThromboScreen without thrombomodulin
# [6] = for halved concentrations, STG-ThromboScreen without thrombomodulin
# [7] = per decrease of 10 mL/min, STG-ThromboScreen without thrombomodulin
# [8] = 2.5 mg b.i.d. vs. 5 mg b.i.d., listed as apixaban
# [9] = CYP3A4/5 modulator in addition to amiodarone
# [10] = full dose: rivaroxaban 20 mg o.d., apixaban 5.0 mg b.i.d.
# [11] = reduced dose: rivaroxaban 15 mg o.d., apixaban 2.5 mg b.i.d.
# [12] = rivaroxaban 15 mg o.d., apixaban 2.5 mg b.i.d.
# [13] = P-gp modulator in addition to amiodarone
smiles,measurement,setting,value
"COc1ccc(-n2nc(C(N)=O)c3c2C(=O)N(c2ccc(N4CCCCC4=O)cc2)CC3)cc1 [Apixaban, apixaban]",association of ETP with DOAC concentrations,[1]; STG-DrugScreen and STG-ThromboScreen without TM,ETP was associated with apixaban concentrations
same,"Effect of amiodarone on peak height at Tmax, multivariate",[1]; [5],−26.0% [−91.8; 564.1]
same,"Effect of amiodarone on peak height at Tmax, univariate",[1]; [5],+3.7% [−58.7; 160.1]
same,"Effect of amiodarone on peak height at Tmin, multivariate",[1]; [5],−57.47% [−83.2; 7.9]
same,"Effect of amiodarone on peak height at Tmin, univariate",[1]; [5],−37.2% [−60.0; −1.5]
same,"Effect of heart failure on peak height at Tmax, multivariate",[1]; [5],−9.2% [−62.9; 122.6]
same,"Effect of heart failure on peak height at Tmax, univariate",[1]; [5],−26.7% [−66.7; 61.4]
same,"Effect of heart failure on peak height at Tmin, multivariate",[1]; [5],+0.84% [−30.8; 46.9]
same,"Effect of amiodarone on peak height at Tmin, univariate","[1]; STG-ThromboScreen without thrombomodulin, listed as apixaban",−37.2%
same,"Effect of plasma concentrations on peak height at Tmax, multivariate",[1]; [6],+86.8% ^a [−0.48; 250.5]
same,"Effect of plasma concentrations on peak height at Tmin, multivariate",[1]; [6],+32.7% ^a [8.28; 62.59]
same,"Effect of plasma concentrations on peak height at Tmin, univariate",[1]; [6],37.1% ^a 13.1; 66.2]
same,"Effect of creatinine clearance on peak height at Tmax, multivariate",[1]; [7],+2.4% ^b [−17.9; 27.8]
same,"Effect of creatinine clearance on peak height at Tmax, univariate",[1]; [7],+0.42% ^b [4.70; 36.9]
same,"Effect of creatinine clearance on peak height at Tmin, univariate",[1]; [7],1.7% ^b [−10.7; 15.8]
same,median Cmax,[2]; ARISTOTLE patients (median age 70 years) receiving 2.5 mg b.i.d.,123 ng/mL
same,inter-individual variability of concentrations,"[2]; SmPC, ARISTOTLE data set, mean age 70 years",around 30%
same,death rate,[3],18.9%
same,thromboembolic event rate,[3],3.6%
same,"Effect of dose regimen on Cmax, multivariate analysis",[4]; 2.5 mg b.i.d. vs. 5 mg b.i.d.,+64.8% ^e [16.6; 132.9]
same,"Effect of dose regimen on Cmax, univariate analysis",[4]; 2.5 mg b.i.d. vs. 5 mg b.i.d.,+44.9% ^e [7.14; 96.1]
same,"Effect of dose regimen on Cmin, multivariate analysis",[4]; 2.5 mg b.i.d. vs. 5 mg b.i.d.,+54.8% ^e [6.65; 124.6]
same,"Effect of dose regimen on Cmin, univariate analysis",[4]; 2.5 mg b.i.d. vs. 5 mg b.i.d.,+45.6% ^e [4.7; 102.6]
same,"Effect of dose regimen on Cmax, multivariate analysis",[4]; [8],+64.8%
same,"Effect of dose regimen on Cmax, univariate analysis",[4]; [8],44.9%
same,"Effect of dose regimen on Cmin, multivariate analysis",[4]; [8],+54.8%
same,"Effect of dose regimen on Cmin, univariate analysis",[4]; [8],45.6%
same,"Effect of CYP3A4/5 modulator on Cmin, univariate analysis",[4]; [9],+20.8% [−9.8; 61.7]
same,"Effect of amiodarone on Cmax, multivariate analysis",[4]; amiodarone intake,+79.3% [5.5; 204.7]
same,"Effect of amiodarone on Cmax, univariate analysis",[4]; amiodarone intake,+43.5% [7.9; 90.9]
same,"Effect of amiodarone on Cmin, univariate analysis",[4]; amiodarone intake,+14.4% [−18.5; 60.5]
same,"Effect of amiodarone on Cmax, univariate analysis","[4]; amiodarone intake, listed as apixaban",+43.5%
same,"Effect of female gender on Cmax, multivariate analysis",[4]; female gender,+28.7% [−4.5; 73.4]
same,"Effect of female gender on Cmax, univariate analysis",[4]; female gender,+44.0% [7.4; 93.1]
same,"Effect of female gender on Cmin, univariate analysis",[4]; female gender,+15.7% [−14.9; 57.1]
same,"Effect of female gender on Cmax, univariate analysis","[4]; female gender, listed as apixaban",+44.0%
same,inter-individual variability of Cmax (coefficient of variation),[4]; [10],47%
same,inter-individual variability of Cmin (coefficient of variation),[4]; [10],68%
same,"Effect of creatinine clearance on Cmax, multivariate analysis",[4],+4.5% ^b [−3.0; 11.4]
same,"Effect of creatinine clearance on Cmax, univariate analysis",[4],+3.3% ^b [−4.28; 10.31]
same,"Effect of creatinine clearance on Cmin, multivariate analysis",[4],+4.5% ^b [−4.9; 13.1]
same,"Effect of creatinine clearance on Cmin, univariate analysis",[4],+4.6% ^b [−4.2; 12.7]
same,"Effect of ABCB1 3435C > T on Cmax, multivariate analysis",[4]; per mutated allele,+10.1% ^d [−8.3; 25.3]
same,"Effect of ABCB1 3435C > T on Cmax, univariate analysis",[4]; per mutated allele,+2.1% ^d [−18.7; 19.3]
same,"Effect of ABCB1 3435C > T on Cmin, univariate analysis",[4]; per mutated allele,+14.8% ^d [−4.1; 30.3]
same,"Effect of ABCB1 3435C > T on Cmin, univariate analysis","[4]; per mutated allele, listed as apixaban",+14.8%
same,inter-individual variability of Cmax (coefficient of variation),[4]; [11],46%
same,inter-individual variability of Cmin (coefficient of variation),[4]; [11],61%
same,patients above the 95th percentile of SmPC values at Tmin,[4]; [12],9.7%
same,patients below the 5th percentile of SmPC values at Tmin,[4]; [12],9.7%
"O=C(NC[C@H]1CN(c2ccc(N3CCOCC3=O)cc2)C(=O)O1)c1ccc(Cl)s1 [Rivaroxaban, rivaroxaban]","Effect of amiodarone on peak height at Tmin, multivariate",[1]; [5],−44.6%** [−75.1; 23.2]
same,"Effect of amiodarone on peak height at Tmin, univariate",[1]; [5],−52.2%
same,"Effect of heart failure on peak height at Tmax, multivariate",[1]; [5],−22.3% [−45.0; 9.8]
same,"Effect of heart failure on peak height at Tmax, univariate",[1]; [5],−36.6%
same,"Effect of heart failure on peak height at Tmin, multivariate",[1]; [5],−12.7% [−37.7; 22.4]
same,"Effect of heart failure on peak height at Tmin, univariate",[1]; [5],−31.4% [−52.2; −1.7]
same,"Effect of plasma concentrations on peak height at Tmax, multivariate",[1]; [6],–5.0% ^a [−27.9; 25.2]
same,"Effect of plasma concentrations on peak height at Tmax, univariate",[1]; [6],+23.9% ^a [−11.4; 73.2]
same,"Effect of plasma concentrations on peak height at Tmin, multivariate",[1]; [6],+21.0% ^a [−4.0; 52.4]
same,"Effect of plasma concentrations on peak height at Tmin, univariate",[1]; [6],+38.7% ^a [12.4;71.1]
same,"Effect of creatinine clearance on peak height at Tmax, multivariate",[1]; [7],−16.4% ^b [−26.3; −5.0]
same,"Effect of creatinine clearance on peak height at Tmin, multivariate",[1]; [7],−6.76% ^b [−15.5; 2.8]
same,"Effect of creatinine clearance on peak height at Tmin, univariate",[1]; [7],−6.1% ^b [−16.2; 5.2 ]
same,inter-individual variability of Cmax and Cmin,[2]; Mueck et al's data,around 30%
same,death rate,[3],17.3%
same,thromboembolic event rate,[3],1.0%
same,"Effect of dose regimen on Cmax, multivariate analysis",[4]; 15 mg o.d. vs. 20 mg o.d.,29.4% ^a [−14.2; 95.2]
same,"Effect of dose regimen on Cmax, univariate analysis",[4]; 15 mg o.d. vs. 20 mg o.d.,+20.3% ^a [−16.7; +73.5]
same,"Effect of dose regimen on Cmin, multivariate analysis",[4]; 15 mg o.d. vs. 20 mg o.d.,−3.2% ^a [−35.1; 44.6]
same,"Effect of dose regimen on Cmin, univariate analysis",[4]; 15 mg o.d. vs. 20 mg o.d.,−3.8% ^a [−35.1; +42.6]
same,"Effect of dose regimen on Cmax, univariate analysis","[4]; 15 mg o.d. vs. 20 mg o.d., listed as rivaroxaban",+20.3%
same,"Effect of CYP3A4/5 modulator on Cmax, multivariate analysis",[4]; [9],+10.6% [−23.1; 58.9]
same,"Effect of CYP3A4/5 modulator on Cmax, univariate analysis",[4]; [9],+9.5% [−21.0; 51.6]
same,"Effect of CYP3A4/5 modulator on Cmin, multivariate analysis",[4]; [9],+43.1% [5.3; 94.3]
same,"Effect of CYP3A4/5 modulator on Cmin, univariate analysis",[4]; [9],+31.1% [−24.7; 72.2]
same,"Effect of P-gp inhibitor on Cmax, multivariate analysis",[4]; [13],−6.31% [−35.8; 36.6]
same,"Effect of P-gp inhibitor on Cmax, univariate analysis",[4]; [13],−9.95% [−35.3; 25.4]
same,"Effect of P-gp inhibitor on Cmin, multivariate analysis",[4]; [13],−8.7% [−34.2; 26.8]
same,"Effect of P-gp inhibitor on Cmin, univariate analysis",[4]; [13],−15.9% [−37.6; 13.5]
same,"Effect of amiodarone on Cmax, multivariate analysis",[4]; amiodarone intake,−26.1% ^b [−75.8; 125.5]
same,"Effect of amiodarone on Cmax, univariate analysis",[4]; amiodarone intake,+4.73% [−31.5; 60.2]
same,"Effect of amiodarone on Cmin, multivariate analysis",[4]; amiodarone intake,99.8% ^c [10.3; 262.0]
same,"Effect of amiodarone on Cmin, univariate analysis",[4]; amiodarone intake,+47.8% [−2.8; 109.4]
same,"Effect of amiodarone on Cmin, univariate analysis","[4]; amiodarone intake, listed as rivaroxaban",+47.8%
same,"Effect of female gender on Cmax, multivariate analysis",[4]; female gender,+11.8% [−20.8; 57.9]
same,"Effect of female gender on Cmax, univariate analysis",[4]; female gender,+12.2% [−17.7; 53.0]
same,"Effect of female gender on Cmin, multivariate analysis",[4]; female gender,−10.1% [−35.2; 22.3]
same,"Effect of female gender on Cmin, univariate analysis",[4]; female gender,−14.2% [−36.0; 15.1]
same,inter-individual variability of Cmax (coefficient of variation),[4]; [10],47%
same,inter-individual variability of Cmin (coefficient of variation),[4]; [10],37%
same,"Effect of creatinine clearance on Cmax, multivariate analysis",[4],+3.4% ^b [−7.6; 15.6]
same,"Effect of creatinine clearance on Cmax, univariate analysis",[4],+1.89% ^b [−8.2; 13.1]
same,"Effect of creatinine clearance on Cmin, multivariate analysis",[4],+5.0% ^b [−4.9; 16.0]
same,"Effect of creatinine clearance on Cmin, univariate analysis",[4],+8.1% ^b [−3.9; 15.8]
same,"Effect of creatinine clearance on Cmin, univariate analysis",[4]; listed as rivaroxaban,+8.1%
same,"Effect of ABCB1 3435C > T on Cmax, multivariate analysis",[4]; per mutated allele,+18.3% ^d [−10.9; 39.8]
same,"Effect of ABCB1 3435C > T on Cmax, univariate analysis",[4]; per mutated allele,+18.3% ^d [−5.3; 36.6]
same,"Effect of ABCB1 3435C > T on Cmin, multivariate analysis",[4]; per mutated allele,+10.4% ^d [−14.9; 30.1]
same,"Effect of ABCB1 3435C > T on Cmin, univariate analysis",[4]; per mutated allele,+16.9% ^d [−6.6; 31.0]
same,"Effect of ABCB1 3435C > T on Cmin, univariate analysis","[4]; per mutated allele, listed as rivaroxaban",+16.9%
same,inter-individual variability of Cmax (coefficient of variation),[4]; [11],49%
same,inter-individual variability of Cmin (coefficient of variation),[4]; [11],75%
same,median Cmax,"[4]; rivaroxaban 15 mg o.d., T1-T4, NVAF in-patients ≥80 years",251 ng/mL
same,patients above the 95th percentile of SmPC values at Tmin,[4]; [12],3.1%
same,patients below the 5th percentile of SmPC values at Tmin,[4]; [12],21.5%
